Source: ChEMBL document CHEMBL5335784, “Discovery of a novel 1,3,4-oxadiazol-2-one-based NLRP3 inhibitor as a pharmacological agent to mitigate cardiac and metabolic complications in an experimental model of diet-induced metaflammation” (Eur J Med Chem, 2023)
The source made the active and inactive calls. The rule behind the calls is not given here.

Experiments:
Rattus norvegicus [1] = test: Antiinflammatory activity against high fat diet fed-induced metaflammation Wistar rat model assessed as reduction in HFD-induced metabolic alterations by measuring reduction in total cholesterol level in plasma at 20 mg/kg/day, ip administered for 4 weeks; assay type: functional, organism-based
Method in brief: (§1)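 Rats fed HFD or SD for 12 weeks, dosed 20 mg/kg/day i.p. in saline/2% DMSO/5% Cremophor-EL during the final 28 days. Serum obtained after sacrifice by centrifuging blood at 2000 x g, 10 min, 4 °C. Glucose read by glucometer; total, HDL and LDL cholesterol and triglycerides measured with commercial kits. n=6–7 per group.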

Rattus norvegicus [2] = test: Antiinflammatory activity against high fat diet fed-induced metaflammation Wistar rat model assessed as reduction in HFD-induced anthropometric alterations by measuring reduction in heart weight at 20 mg/kg/day, ip administered for 4 weeks; assay type: functional, organism-based
Method in brief: (§2)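 Male Wistar rats on high-fat diet (60% kcal fat) or standard diet for 12 weeks; 20 mg/kg/day i.p. or vehicle (saline, 2% DMSO, 5% Cremophor-EL) over the last 28 days. Body weight recorded weekly. After sacrifice, abdominal, epididymal, retroperitoneal and perirenal fat, liver and heart excised and weighed. Cardiac somatic index = heart weight/body weight ×100. n=6–7 per group.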

Rattus norvegicus [3] = test: Antiinflammatory activity against high fat diet fed-induced metaflammation Wistar rat model assessed as reduction in HFD-induced anthropometric alterations by measuring reduction in cardiac somatic index at 20 mg/kg/day, ip administered for 4 weeks; assay type: functional, organism-based; method in brief: as §2
Rattus norvegicus [4] = test: Cardioprotective activity against high fat diet fed-induced metaflammation Wistar rat model assessed as reduction in myocardial damage by measuring reduction in plasma LDH level at 20 mg/kg/day, ip administered for 4 weeks; assay type: functional, organism-based
[5] = Effect on glyco-metabolic profile in standard diet fed Wistar rat assessed as effect on total cholesterol level in plasma at 20 mg/kg/day, ip administered for 4 weeks; assay type: toxicity, organism-based; details: in vivo, 672 h; method in brief: as §1
[6] = Effect on TNF-alpha level in standard diet fed Wistar rat serum at 20 mg/kg/day, ip administered for 4 weeks by ELISA; assay type: toxicity, organism-based; details: in vivo, 672 h
Method in brief: (§3)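 Male Wistar rats on HFD or SD for 12 weeks received 20 mg/kg/day i.p. (saline, 2% DMSO, 5% Cremophor-EL) or vehicle for the last 28 days. Circulating IL-1β, TNF-α, BNP and Gal-3 quantified by ELISA in blood collected after sacrifice. n=6–7 per group.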

Rattus norvegicus [7] = test: Antiinflammatory activity against high fat diet fed-induced metaflammation Wistar rat model assessed as reduction in HFD-induced anthropometric alterations by measuring reduction in body weight gain at 20 mg/kg/day, ip administered for 4 weeks; assay type: functional, organism-based; method in brief: as §2
Rattus norvegicus [8] = test: (§4) Cardioprotective activity against ischemia/reperfusion-induced myocardial injury and high diet fed obese Wistar rat model assessed as decrease in LDH activity in coronary effluents at 20 mg/kg/day, ip administered for 4 weeks followed by excised heart exposed to global ischemia for 30 mins and reperfusion for 120 mins and measured during first 30 mins of reperfusion by spectrophotometric analysis; assay type: functional, organism-based
Method in brief: (§5)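 HFD or SD rats, dosed 20 mg/kg/day i.p. for the final 28 days, anaesthetised with ethyl carbamate (2 g/kg i.p.). Hearts Langendorff-perfused with Krebs–Henseleit buffer (pH 7.4, 37 °C, 12 ml/min); 40 min stabilization, 30 min global no-flow ischemia, 120 min reperfusion. Coronary effluent collected on ice before ischemia and at 10, 20, 30 min reperfusion; LDH activity by McQueen method. n=6–7.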

[9] = Effect on glyco-metabolic profile in standard diet fed Wistar rat assessed as effect on LDL cholesterol level in plasma at 20 mg/kg/day, ip administered for 4 weeks; assay type: toxicity, organism-based; details: in vivo, 672 h; method in brief: as §1
Rattus norvegicus [10] = test: Inhibition of ischemia/reperfusion-induced inflammation in ischemia/reperfusion-induced myocardial injury and high fat diet fed obese Wistar rat model assessed as decrease in cardiac TNF-alpha level at 20 mg/kg/day, ip administered for 4 weeks followed by excised heart exposed to global ischemia for 30 mins and reperfusion for 120 mins by ELISA; assay type: functional, organism-based
Method in brief: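 Male Wistar rats on standard or 60% kcal fat diet for 12 weeks; last 28 days i.p. 20 mg/kg/day in saline with 2% DMSO and 5% Cremophor-EL, or vehicle. Hearts perfused by Langendorff with KH buffer at 12 ml/min, 37°C, then 40 min stabilization, 30 min global no-flow ischemia and 120 min reperfusion. Cytokines measured in LV tissue; n=6–7 per group.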

[11] = Drug metabolism in PBS assessed as half time for compound hydrolysis to 2-(5-(2-Chlorobenzyl)-2-oxo-1,3,4-oxadiazol-3(2H)-yl)acetic acid at 100 uM at pH 7.4 by RP-HPLC analysis; assay type: ADME
Method in brief: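 Compound added from 10 mM DMSO stock to 50 mM PBS, pH 7.4, 37 °C. Sampled over 48 h and quantified by RP-HPLC (phenyl column, 226/254 nm) against external standards of ester and acid.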

Rattus norvegicus [12] = test: (§6) Cardioprotective activity against myocardial ischemia/reperfusion injury-induced contractile impairment and high fat diet fed obese Wistar rat model assessed as left ventricular end diastolic pressure at 20 mg/kg/day, ip administered for 4 weeks followed by excised heart exposed to global ischemia for 30 mins and reperfusion for 120 mins and measured at the end of reperfusion (reference value: 27 +/-1 mmHg); assay type: functional
[13] = Cytotoxicity against human THP-1 cells assessed as reduction in cell viability measured after 72 hr by MTT assay; assay type: toxicity, cell-based; details: read-out: TC50
Method in brief: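 Undifferentiated THP-1 cells exposed to 0.1–100 μM compound for 72 h. Viability read by MTT reduction at 570 nm. TC50 from concentration–response; three experiments.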

[14] = Effect on glyco-metabolic profile in standard diet fed Wistar rat assessed as effect on triglyceride level in plasma at 20 mg/kg/day, ip administered for 4 weeks; assay type: toxicity, organism-based; details: in vivo, 672 h; method in brief: as §1
Rattus norvegicus [15] = test: as §4, with “and standard” for “and high”, “fed” for “fed obese”, “first 10” for “first 30”; assay type: functional, organism-based; method in brief: as §5
Rattus norvegicus [16] = test: Antiinflammatory activity against high fat diet fed-induced metaflammation Wistar rat model assessed as reduction in HFD-induced metabolic alterations by measuring increase in HDL cholesterol level in plasma at 20 mg/kg/day, ip administered for 4 weeks; assay type: functional, organism-based; method in brief: as §1
Rattus norvegicus [17] = test: Antiinflammatory activity against high fat diet fed-induced metaflammation Wistar rat model assessed as reduction in HFD-induced metabolic alterations by measuring reduction in triglyceride level in plasma at 20 mg/kg/day, ip administered for 4 weeks; assay type: functional, organism-based; method in brief: as §1
Rattus norvegicus [18] = test: as §6, with “standard” for “high fat”, “fed” for “fed obese”, “21 +/-2” for “27 +/-1”; assay type: functional
Rattus norvegicus [19] = test: as §6, with “standard” for “high fat”, “fed” for “fed obese”, “developed LVP recovery” for “left ventricular end diastolic pressure”, “43 +/-7” for “27 +/-1”; assay type: functional
[20] = Effect on developed LVP recovery in standard diet fed Wistar rat model at 20 mg/kg/day, ip administered for 4 weeks (reference value: 69 +/-4 mmHg); assay type: toxicity, organism-based; details: in vivo, 672 h
[21] = Effect on IL-1 beta level in standard diet fed Wistar rat serum at 20 mg/kg/day, ip administered for 4 weeks by ELISA; assay type: toxicity, organism-based; details: in vivo, 672 h; method in brief: as §3
[22] = Drug metabolism in human serum assessed as half time for compound hydrolysis to 2-(5-(2-Chlorobenzyl)-2-oxo-1,3,4-oxadiazol-3(2H)-yl)acetic acid at 100 uM by RP-HPLC analysis; assay type: ADME, cell-free
Method in brief: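 Compound at 100 μM final (from 10 mM DMSO stock) in human male AB serum held at 37 °C. Aliquots at intervals deproteinized with CH3CN/0.1% TFA, centrifuged, filtered and analysed by RP-HPLC against calibration standards. Pseudo-first-order t1/2 from exponential decay fit; three experiments.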

With `CCOC(=O)Cn1nc(Cc2ccccc2Cl)oc1=O` the Activity (Rattus norvegicus [1]) was “Active”, the Activity (Rattus norvegicus [2]) was “Active” and the Activity (Rattus norvegicus [3]) was “Active”. The Activity (Rattus norvegicus [4]) was “Active”, the Activity [5] was “Non-Toxic” and the Activity [6] was “Non-Toxic”. For the same compound, the Activity (Rattus norvegicus [7]) was “inactive”, the Activity (Rattus norvegicus [8]) was “Active” and the Activity [9] was “Non-Toxic”. The inhibition (Rattus norvegicus [10]) was “Active”, the half-life at 100 µM [11] was greater than 48 h and the Activity (Rattus norvegicus [12]) was 18 mmHg. For the same compound, the CC50 at 72 h [13] was 76.5 µM, the Activity [14] was “Non-Toxic” and the Activity (Rattus norvegicus [15]) was “Active”. The Activity (Rattus norvegicus [16]) was “Active”, the Activity (Rattus norvegicus [17]) was “Active” and the Activity (Rattus norvegicus [18]) was 13 mmHg. For the same compound, the Activity (Rattus norvegicus [19]) was 80 mmHg, the Activity [20] was 65 mmHg and the Activity [21] was “Non-Toxic”. It also gave a half-life at 100 µM [22] of 4 h.
